Experiments:
Type in all cases: functional
Cavia porcellus [1] = organism: Cavia porcellus; assay: Average skin reaction in guinea pig sensitized to the sesquiterpene isoalantolactone
How it was run: (§1)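 Female guinea pigs (albino Hartley and Himalayan spotted Füllingsdorf), 300–500 g, sensitized by Klečak's method. The hapten was emulsified in Freund's complete adjuvant and injected intradermally into the shaved nuchal region on alternate days, five injections in all. Skin reactions at elicitation were scored up to 3 (erythema plus swelling well beyond the test area) and 4 (necrosis or ulceration). Irritation thresholds were first set on untreated animals by the same elicitation procedure.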

Cavia porcellus [2] = organism: Cavia porcellus; assay: Number guinea pigs sensitized to the sesquiterpene alantolactone (out of 7 guinea pigs); how it was run: as §1; further: test concentration or dose not given here
Cavia porcellus [3] = organism: Cavia porcellus; assay: Number of guinea pigs sensitized to the sesquiterpene isoalantolactone (out of 8 guinea pigs); how it was run: as §1; further: test concentration or dose not given here
Cavia porcellus [4] = organism: Cavia porcellus; assay: Average skin reaction in guinea pig sensitized to the sesquiterpene alantolactone; how it was run: as §1
Cavia porcellus [5] = organism: Cavia porcellus; assay: Number of guinea pigs sensitized to alpha-methylene-gamma-butyrolactone (out of 10 guinea pigs); how it was run: as §1; further: test concentration or dose not given here
Cavia porcellus [6] = organism: Cavia porcellus; assay: Average skin reaction in guinea pig sensitized to alpha-methylene-gamma-butyrolactone; how it was run: as §1
Cavia porcellus [7] = organism: Cavia porcellus; assay: Open Epicutaneous tests were performed on guinea pigs sensitized to alpha-methylene-gamma-butyrolactone; how it was run: as §1; further: test concentration or dose not given here
Cavia porcellus [8] = organism: Cavia porcellus; assay: Average skin reaction in guinea pig sensitized to alpha-methylene-gamma-butyrolactone (toxic); how it was run: as §1
Cavia porcellus [9] = organism: Cavia porcellus; assay: Average skin reaction in guinea pig sensitized to the sesquiterpene isoalantolactone (toxic); how it was run: as §1
Cavia porcellus [10] = organism: Cavia porcellus; assay: Average skin reaction in guinea pig sensitized to the sesquiterpene alantolactone (toxic); how it was run: as §1
Cavia porcellus [11] = organism: Cavia porcellus; assay: Average skin reaction in guinea pig sensitized to the sesquiterpene alantolactone*-toxic; how it was run: as §1

Row | Compound | Average skin reaction (Cavia porcellus [1]) | No. of sensitive (Cavia porcellus [2]) | No. of sensitive (Cavia porcellus [3]) | Average skin reaction (Cavia porcellus [4]) | No. of sensitive (Cavia porcellus [5]) | Average skin reaction (Cavia porcellus [6]) | Average skin reaction (Cavia porcellus [7]) | Average skin reaction (Cavia porcellus [8]) | Average skin reaction (Cavia porcellus [9]) | Average skin reaction (Cavia porcellus [10]) | Average skin reaction (Cavia porcellus [11])
1 | C=C1C(=O)OC(c2ccccc2)(c2ccccc2)C1C(=O)OCC (centres undefined) | 0 | 1 | 0 | 0.1 | 0 | 0 | – | – | – | – | –
2 | C=C1CC2(OC1=O)C1CCC(C1)C2(C)C (centres undefined) | 1.1 | 7 | 8 | 0.7 | 0 | 0 | – | – | – | – | –
3 | C=C1CC(CC)(CC)OC1=O | 0.7 | 5 | 8 | 0.4 | 0 | 0 | – | – | – | – | –
4 | C=C1CC(c2ccccc2)(c2ccccc2)OC1=O | 0.4 | 7 | 5 | 0.9 | 0 | – | 0 | – | – | – | –
5 | C=C1C(=O)OC2CC3(C)CCCC(=O)C3CC12 (centres undefined) | 0.9 | 7 | 8 | 0.9 | – | – | – | – | – | – | –
6 | C=C1CC2(CCCC3CCCCC32)OC1=O (centres undefined) | 1.4 | 7 | 8 | 1.4 | 0 | 0 | – | – | – | – | –
7 | C=C1C(=O)OC2CC3(C)CCCC4(CO4)C3CC12 (centres undefined) | 1 | 7 | 8 | 0.7 | – | – | – | – | – | – | –
8 | C=C1CC2(CCC(C(C)(C)C)CC2)OC1=O (centres undefined) | 1.1 | 6 | 8 | 0.8 | 1 | 0 | – | – | – | – | –
9 | C=C1CC2(CCC3(CC2)CC(=C)C(=O)O3)OC1=O (centres undefined) | 0.1 | 0 | 1 | 0 | 0 | 0 | – | – | – | – | –
10 | C=C1C(=O)OC2CCCCC12 (centres undefined) | 0.1 | 1 | 1 | 0.1 | 3 | 0.1 | – | – | – | – | –
11 | C=C1CC2(OC1=O)C1CC3CC(C1)CC2C3 (centres undefined) | 0.8 | 6 | 8 | 0.8 | 2 | 0.1 | – | – | – | – | –
12 | C=C1CC2(CC[C@@]3(C)C(CC[C@H]4[C@@H]5CC[C@H](C(C)CCCC(C)C)[C@@]5(C)CC[C@@H]43)C2)OC1=O (some centres undefined) | 0 | 1 | 0 | 0.1 | 0 | 0 | – | – | – | – | –
13 | C=C1CC(C(C)(C)C)OC1=O (centres undefined) | 0.5 | 3 | 5 | 0.3 | 1 | 0.1 | – | – | – | – | –
14 | C=C1C(=O)OC2C3CCC(C3)C12 (centres undefined) | 1 | 7 | 8 | 0.9 | 2 | 0.1 | – | – | – | – | –
15 | C=C1CC(C)(c2ccccc2)OC1=O (centres undefined) | – | 7 | 8 | – | 5 | – | – | 0.4 | 1.3 | 1.1 | –
16 | C=C1CC(C)(CC(C)(C)C)OC1=O (centres undefined) | 0.8 | 6 | 7 | 0.6 | 2 | 0.1 | – | – | – | – | –
17 | C=C1CC2(CC3CCC2C3)OC1=O (centres undefined) | 0.2 | 4 | 4 | 0.3 | 0 | 0 | – | – | – | – | –

Row | Compound | Average skin reaction (Cavia porcellus [1]) | No. of sensitive (Cavia porcellus [2]) | No. of sensitive (Cavia porcellus [3]) | Average skin reaction (Cavia porcellus [4]) | No. of sensitive (Cavia porcellus [5]) | Average skin reaction (Cavia porcellus [6]) | Average skin reaction (Cavia porcellus [7]) | Average skin reaction (Cavia porcellus [8]) | Average skin reaction (Cavia porcellus [9]) | Average skin reaction (Cavia porcellus [10]) | Average skin reaction (Cavia porcellus [11])
18 | C=C1CC2(CCCc3ccccc32)OC1=O (centres undefined) | – | 7 | 8 | – | 10 | 0.9 | – | – | 2 | 1.7 | –
19 | C=C1CC2(CC3CC4(CC(=C)C(=O)O4)CC3C2)OC1=O (centres undefined) | 0.2 | 2 | 3 | 0.2 | 1 | 0 | – | – | – | – | –
20 | C=C1CC2(CCCCCCCCC2)OC1=O | 0.9 | 7 | 7 | 1.1 | 0 | 0 | – | – | – | – | –
21 | C=C1CC2(CCCCCC2)OC1=O | 1.2 | 7 | 8 | 1.1 | 2 | 0.1 | – | – | – | – | –
22 | C=C1CC(c2ccccc2)OC1=O (centres undefined) | – | 7 | 8 | – | 10 | – | – | 1.4 | 1.5 | 1.1 | –
23 | C=C1CC(C)(CC)OC1=O (centres undefined) | 0.4 | 5 | 6 | 0.4 | 0 | 0 | – | – | – | – | –
24 | C=C1CC(CC)OC1=O (centres undefined) | – | – | – | – | 0 | 0 | – | – | – | – | –
25 | C=C1CC(C(C)C)(C(C)C)OC1=O | 0.5 | 6 | 6 | – | 0 | 0 | – | – | – | – | 0.6
26 | C=C1CC(C)OC1=O (centres undefined) | 0 | 0 | 0 | 0 | 7 | 0.6 | – | – | – | – | –
27 | C=C1CC2(OC1=O)C(C)CCCC2C (centres undefined) | 1.7 | 7 | 8 | 1 | 0 | 0 | – | – | – | – | –
28 | C=C1CC(CCCCCCCCCCC)OC1=O (centres undefined) | – | 7 | 8 | – | 10 | – | – | 1 | 1.2 | 0.9 | –
29 | C=C1CC(C)(C)OC1=O | 0 | 0 | 0 | 0 | 6 | 0.5 | – | – | – | – | –
30 | C=C1C(=O)OC2CC3(C)CCCC(C)C3=CC12 (centres undefined) | 2.1 | 7 | 8 | 3 | 0 | 0 | – | – | – | – | –
31 | C=C1CC2(CCCC2)OC1=O | 0.1 | 2 | 1 | 0.2 | 0 | 0 | – | – | – | – | –
32 | C=C1CC2(CCCCC2)OC1=O | 0.8 | 5 | 8 | 0.5 | 2 | 0.1 | – | – | – | – | –
33 | C=C1C(=O)O[C@@H]2C[C@@]3(C)CCCC(=C)[C@@H]3C[C@H]12 [ISOALANTOLACTONE] | 1.4 | 7 | 8 | 1.4 | 0 | 0 | – | – | – | – | –
34 | C=C1CCOC1=O [TULIPALINE A] | – | 1 | – | 0.1 | 10 | 1.9 | – | – | – | – | –
